rRNA inh HTS – reduced GFP signal of wild-type E. coli, primary screen, bacterial rRNA inhibitor project, GFP/RFP fluorescence, OD600, single point; AID 720706, 2013; E. coli WT GFP vs humanized-ribosome RFP mutants, 24 h; active compounds read low; DMSO median 0, no signal -100; 1.6% of 350,000 active; GFP signal change (wild-type ribosome), % (test concentration not listed);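 active = significant combined selectivity score with lowered wild-type GFP, culture density cut under 30%, mutant RFP and density less affected; inactive = any of these conditions unmet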
S100A4 MyoIIA – inhibitors of S100A4-myosin IIA peptide binding, primary screen, biochemical, fluorescence polarization, TAMRA-MyoIIA peptide; 0.14% of 360,000 active; Protein S100-A4 (Homo sapiens), P26447; inhibition, % at 10.7 µM;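 active = mean inhibition of at least 70% across replicates, with every replicate also reaching that level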
Target sequence (P26447 whole entry, looked up): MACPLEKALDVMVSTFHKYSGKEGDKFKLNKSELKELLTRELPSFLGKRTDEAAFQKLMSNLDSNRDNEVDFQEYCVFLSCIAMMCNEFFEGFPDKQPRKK
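Material: S100A4 monomer protein | Medium: HEPES pH 7.2 with CaCl2, KCl, NaCl, DTT, Triton | Reagent: Labelled myosin peptide probe, 5 nM | Doses: One dose per compound | Times: 5 min incubation before reading | Benchmarks: Neutral control DMSO, positive control TFP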
CFTR F508del cor – F508del CFTR correction, initial screen, CFBE line, single point; CFBE cells, YFP halide quenching; stimulated with forskolin plus potentiator P3; % fluorescence drop versus neutral controls; activity (quench increase), % at 7.58 µM; 0.36% of 350,000 active;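 active = mean added fluorescence quench of at least 8% versus neutral control, with both replicates also reaching 8%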;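 also: cells transiently co-express mutant CFTR-F508del with the halide-sensitive YFP; corrector assay measuring rescue of mutant channel to the surface after 24 h compound exposure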
ERAP1 HTS inh – human ERAP1 aminopeptidase inhibitors, primary screen, biochemical, single point, plate reader. inhibition, % at 10.7 µM. AID 652197, 2013. 0.15% of 340,000 active. Endoplasmic reticulum aminopeptidase 1 (Homo sapiens), Q9NZ08. recombinant ERAP1, Leu-AMC fluorescence, 60 min;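 active = mean replicate inhibition of at least 30%, or all replicates individually reaching that 30% level; inactive = mean below 30% and not every replicate reaching it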;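 also: 0% = neutral control wells and 100% = L-leucinethiol positive control wells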
SIRT5 inh – SIRT5 desuccinylase inhibitors, primary screen, biochemical, fluorescence imaging, single point, set 5; 1.1% of 330,000 active; AID 652115, 2013; Purified SirT5, succinyl-peptide AMC, trypsin-coupled fluorescence; inhibition, % at 15 µM; NAD-dependent protein deacylase sirtuin-5, mitochondrial (Homo sapiens), Q9NXA8; in the data active = inhibition above about 15%
Target sequence (Q9NXA8 whole entry, looked up): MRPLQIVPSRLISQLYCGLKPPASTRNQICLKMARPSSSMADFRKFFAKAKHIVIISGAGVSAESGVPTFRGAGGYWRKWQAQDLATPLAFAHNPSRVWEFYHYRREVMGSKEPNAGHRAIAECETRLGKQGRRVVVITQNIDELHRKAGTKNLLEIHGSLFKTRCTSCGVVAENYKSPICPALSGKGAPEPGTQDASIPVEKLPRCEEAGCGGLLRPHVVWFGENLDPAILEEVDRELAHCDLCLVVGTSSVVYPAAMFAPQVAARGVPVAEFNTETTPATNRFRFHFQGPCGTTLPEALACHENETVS
Starred values were filed as active, the others as inactive; nt = no result given. The list is not random: actives were taken first. Their share in the collection is about 3.1%.

SMILES | rRNA inh HTS | S100A4 MyoIIA | CFTR F508del cor | ERAP1 HTS inh | SIRT5 inh
O=C(O)C1C2c3ccccc3C(c3ccccc32)C1C(=O)Nc1ccccc1 (stereo not drawn) | -7 | -1 | -2 | 8 | -8
CN(C)[C@@H]1C(=O)C(C(N)=O)=C(O)[C@@]2(O)C(=O)C3=C(O)c4c(O)cccc4[C@@](C)(O)C3C[C@@H]12 (stereo partly drawn) | nt | 4 | -2 | 2 | 20*
O=C(N/N=C/c1c(O)n(CCc2ccc(F)cc2)c(=O)[nH]c1=O)c1ccccc1 | nt | 4 | -1 | 0 | -1
O=C(Cc1cccnc1)N1CCCCN2[C@H](C1)[C@@H](c1ccc(C#CC3CC3)cc1)[C@@H]2CO | nt | -7 | 0 | 0 | 0
CCOc1ccc2nc(N=Nc3c(O)[nH]c(=S)[nH]c3=O)sc2c1 | -34* | -8 | -2 | 4 | 10
Nc1ccc(Cl)c(Cl)c1 | 4 | -2 | 12* | 4 | -3
O=Cc1cn(Cc2ccccc2F)c2ccccc12 | -25* | -3 | -3 | 22 | 0
CC=Cc1ccc2n(c1=O)C[C@@H]1[C@@H](CO)[C@H](C(=O)N(C)C)[C@H]2N1C (mixture of isomers) | -1 | 25 | nt | 1 | -5
O=C(Cc1ccccc1)N1CCCCN2[C@H](CO)[C@@H](c3ccc(-c4ccccc4)cc3)[C@@H]2C1 | -58 | 3 | 1 | nt | 15
O=C(Cc1ccccc1)N1CC2(C1)[C@H](c1ccccc1)[C@H](CO)N2Cc1cccc(Cl)c1 | -46 | 3 | 6 | -2 | 8
CC[n+]1c(-c2ccccc2)c2cc(N)ccc2c2ccc(N)cc21 | -33 | 130* | 10* | 12 | -1
Cc1cc(OC(=O)N(C)C)nc(SCc2c(Cl)cccc2Cl)n1 | -18* | 1 | 3 | -1 | 5
CN(C)[C@@H]1C(=O)C(C(N)=O)=C(O)[C@@]2(O)C(=O)C3=C(O)c4c(O)cccc4[C@@](C)(O)[C@H]3[C@H](O)[C@@H]12 | nt | -2 | 3 | 2 | 41*
C[N+]1(CC2COC(c3ccco3)O2)CCCCC1 (stereo not drawn) | 8 | -5 | 1 | 80* | 0
COc1ccc(C#Cc2ccc([C@@H]3[C@@H](CO)N4CCCCN(C(=O)Cc5ccccc5)C[C@@H]34)cc2)cc1 | 3 | 7 | 0 | -2 | 4
O=Cc1cn(Cc2cccc([N+](=O)[O-])c2)c2ccccc12 | -21* | -7 | nt | 0 | 7
COc1ccc(-c2ccc([C@@H]3[C@H]4CN(C(=O)Cc5ccccc5)CCCCN4[C@H]3CO)cc2)cc1 | -49 | 11 | -3 | 1 | 6
CC=Cc1ccc2n(c1=O)C[C@@H]1[C@@H](CO)[C@H](C(=O)OC)[C@H]2N1C(=O)CC1CC1 (mixture of isomers) | -1 | -1 | -1 | 2 | -12
O=P(Oc1ccccc1)(N1CCOCC1)N1CCOCC1 | 6 | 1 | 0 | 1 | 6
N#C/C(=C\c1ccc(O)cc1)C(=O)O (tested in a mixture with another compound) | nt | 5 | 11* | -1 | 2
COc1ccc(C(O)(c2cncnc2)C2CC2)cc1 (stereo not drawn) | nt | 7 | 0 | -2 | 11
COc1ccc(-n2c(/C=C/c3ccc(O)cc3)nc3ccccc3c2=O)cc1 | -8 | -1 | -2 | -3 | -1
CN(c1ccccc1)P(=O)(N1CC1)N1CC1 | 10 | -3 | -5 | -2 | 16*
O=C(c1ccc(Cl)cc1)C1CCCN(Cc2cccc3ncccc23)C1 (stereo not drawn) | -31 | -3 | 0 | -2 | 0
C=CCN1[C@@H]2CN(C(=O)NC(C)C)C[C@H]1C2c1ccc(Br)cc1 (stereo partly drawn) | 0 | nt | nt | nt | nt
SMILES | rRNA inh HTS | S100A4 MyoIIA | CFTR F508del cor | ERAP1 HTS inh | SIRT5 inh
O=Cc1cn(Cc2c(F)cccc2Cl)c2ccccc12 | -27* | 1 | 1 | 2 | 0
COc1ccc(-c2ccc([C@H]3[C@H]4CN(C(=O)Cc5ccccc5)CCCCN4[C@H]3CO)cc2)cc1 | -6 | 5 | -3 | 4 | 1
COc1ccc(-n2c(-c3ccc(C)cc3)nc3ccccc3c2=O)cc1 | -27* | 0 | 1 | -3 | 0
CC(C)CC#Cc1ccc([C@@H]2[C@H](CO)N3CCCCN(C(=O)Cc4ccccn4)C[C@@H]23)cc1 | -2 | -13 | 0 | 1 | 0
Cc1ccccc1-c1ccc([C@H]2[C@@H](CO)N3CCCCN(C(=O)Cc4ccccn4)C[C@H]23)cc1 | -31 | 5 | 1 | 3 | -6
COC(=O)[C@@H]1[C@@H](CO)[C@@H]2Cn3c(ccc(/C=C/c4ccccc4)c3=O)[C@H]1N2CC1CCCC1 | -9 | 4 | -1 | 0 | -33
Fc1ccc(CN2CC3NC(C2)C3c2ccc(Br)cc2)cc1 (stereo not drawn) | -4 | nt | nt | nt | nt
O=C(c1ccc(Cl)cc1)C1CCCN(Cc2ccc3nonc3c2)C1 (stereo not drawn) | -28* | 1 | 0 | 9 | -1
C[C@@H]1O[C@@H](O[C@@H]2C=C3CC[C@@H]4C(CC[C@]5(C)[C@@H](c6ccc(=O)oc6)CC[C@]45O)[C@@]3(C)CC2)[C@H](O)[C@H](O)[C@H]1O (stereo partly drawn) | 2 | -2 | 24* | -1 | nt
O=C(N/N=C/c1c(O)n(CCc2ccccc2)c(=O)[nH]c1=O)c1ccccc1O | -17 | 5 | 1 | nt | 38*
CC1=NCCc2c1[nH]c1cc(O)ccc21 | nt | -14 | 32* | 53* | -19
C[C@H]1OC[C@@H](C[N+](C)(C)C)O1 | 7 | -8 | -3 | 104* | -4
CCCCCCC(=O)c1c(O)n(-c2ccc(OC)cc2)c(=O)[nH]c1=O (tested in a mixture with another compound) | -20* | -12 | 1 | 3 | 0
O=C1NC(=S)N(c2ccccc2)C(=O)/C1=C/c1ccco1 | 14 | -38 | 1 | 7 | 38*
CCCN1[C@@H]2c3ccc(-c4ccccc4)c(=O)n3C[C@H]1[C@H](CO)[C@H]2C(=O)OC | 2 | 1 | -3 | 0 | -3
CCCN1[C@@H]2Cn3c(ccc(-c4cccc(OC)c4)c3=O)[C@H]1[C@@H](C(=O)OC)[C@@H]2CO | 2 | 18 | 1 | -1 | -8
